The record followed here is ChEMBL document CHEMBL1139923, “Biological evaluation of de-O-sulfonated analogs of salacinol, the role of sulfate anion in the side chain on the alpha-glucosidase inhibitory activity” (Bioorg Med Chem, 2007).

By IC50 is commonly meant the point on the concentration scale where inhibition reaches its midpoint. The inhibition is the relative decrease from the control value, in per cent. A high value points to a response far below the control.

Test [1] in a line: Inhibition of rat intestinal sucrase. In short, it runs like this: (§1)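 Sucrose (74 mM in the substrate solution, 0.1 M maleate buffer) was the substrate for intestinal α-glucosidase. Test compound was added from a DMSO stock diluted in buffer (2.5% DMSO final) along with enzyme. The mixture ran 30 min at 37 °C and was halted by boiling for 2 min. Released glucose was quantified by the glucose-oxidase method.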

A short description of test [2]: Inhibition of rat intestinal maltase. The essentials: (§2)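 Intestinal α-glucosidase from the in vitro assay with maltose as substrate, 74 mM in the substrate solution. Compound was dissolved in DMSO and diluted in 0.1 M maleate buffer, giving 2.5% DMSO final. Substrate, compound and enzyme solutions were incubated at 37 °C for 30 min, stopped by 2 min in boiling water, and glucose was measured by glucose-oxidase.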

Test [3] is filed under the species Rattus norvegicus. As to the kind of experiment: Inhibition of rat intestinal sucrase at 400 ug/ml. In short, it runs like this:
as §1

The species entered for test [4] is Rattus norvegicus. As to the kind of experiment: Inhibition of rat intestinal maltase at 1092 uM. The essentials: as §2
Test [5] is filed under the species Rattus norvegicus. As to the kind of experiment: Inhibition of rat intestinal maltase at 400 ug/ml. In short, it runs like this:
as §2

The source made the active and inactive calls. The rule behind the calls is not given here.

Take `OC[C@@H]1[C@@H](O)[C@H](O)C[S@@+]1C[C@@H](O)[C@@H](O)CO` [listing 1 of 2 here]: the half-inhibitory concentration (IC50) in test [1] came out at 3.5 µM; in test [2], 14 µM.
As to `OC[C@@H]1[C@@H](O)[C@H](O)C[S@@+]1C[C@@H](O)[C@@H](O)CO` [listing 2 of 2 here], the half-inhibitory concentration (IC50) in test [1] came to 3.7 µM; in test [2], 15.6 µM.
With `OC[C@H](O)[C@H](O)C[S@@+]1C[C@H](O)[C@@H](O)[C@@H]1CO`, the inhibition in the test listed under Rattus norvegicus [3] came out at 48%. For the same compound, the IC50 in test [1] and in test [2] was over 1090 µM each time. The outcome in the test listed under Rattus norvegicus [4] was inactive.
With `O=S(=O)([O-])O[C@@H](CO)[C@H](O)C[S@+]1C[C@@H](O)[C@H](O)[C@H]1CO` [SALACINOL], the figures for the concentration for half-maximal inhibition (IC50) in test [1] and in test [2] were 2.5 µM and 9.6 µM, respectively.
Regarding `O=S(=O)([O-])O[C@@H](CO)[C@H](O)C[S@@+]1C[C@H](O)[C@@H](O)[C@@H]1CO`, the inhibition was determined as 21% in the test filed under Rattus norvegicus [3] and 18% in the test filed under Rattus norvegicus [5]. The IC50 in test [1] and in test [2] was over 1200 µM throughout.
